Data set [1] is described as follows: Hemolytic activity against human RBC after 1 hr. The note with it: red blood cells (erythrocytes). In kind it is ADME, cell-based, Erythrocyte. In short, it runs like this: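 Human red blood cells were exposed to the test compound at a range of concentrations in phosphate-buffered saline for 1 h at 37°C. Hemolysis was referenced to 2% Triton X-100, taken as 100% hemolysis. The value reported is the concentration that lyses 50% of RBCs.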

For data set [2], the system named is Vero C1008. The experiment in a line: Cytotoxicity against African green monkey Vero E6 cells assessed as cell growth inhibition after 48 hrs by celltitre 96 aqueous one-based assay. Particulars: Chlorocebus sabaeus, Vero C1008, 48 h.
The nature of data set [3]: Selectivity index, ratio of IC50 for African green monkey Vero E6 cells to MIC50 for Mycobacterium bovis BCG ATCC 35734. In kind it is toxicity, Vero C1008. The note with it: read-out: Selectivity Index.
For data set [4], the system named is Lipid bilayer.
Data set [5] deals with Mycobacterium tuberculosis. The experiment in a line: Antimycobacterial activity against Mycobacterium tuberculosis H37Rv ATCC 27294 after 7 days by broth dilution method. Format: functional. Particulars: H37Rv ATCC 27294, 168 h. A general note: In broth dilution the organism is exposed to a series of concentrations in liquid medium.

In brackets after ≈: the same amount, converted by molar mass.

For `CCCCCCCCn1cc(CN2CCC3(C=Cc4ccccc43)CC2)c2ccc(OC)cc21`, in data set [1], the 50% haemolytic concentration (HC50) (in general, the concentration giving 50% haemolysis) at 1 h was above 300 µM. In data set [2], the IC50 (commonly the point on the concentration scale where inhibition reaches its midpoint) amounted to 44 µM. The selectivity ratio in data set [3] came to 44.

For `CCCCCCCCn1ccc2cc(OCCCN3CCCCCC3)ccc21`, in data set [4], the ΔTm – broadly, the shift of the melting midpoint relative to a reference – came out at 1 °C. For the same compound, the IC50 in data set [2] came out at 34 µM.

In turn, `CCCCCCCCn1cc(CN2CCC3(CC2)SCCCS3)c2ccc(OC)cc21` showed a 50% haemolytic concentration (HC50) at 1 h in data set [1] above 300 µM. In addition, in data set [2], the IC50 was 152 µM. Also, in data set [5], the MIC50 (commonly an inhibitory concentration at the 50% level, which refers to growth in some studies and to a panel of isolates in others) was determined as 0.5 µM (≈ 0.23 µg/mL); the MIC90 – broadly, the lowest concentration that inhibits either 90% of growth or 90% of the strains tested, depending on the study – amounted to 0.78 µM (≈ 0.359 µg/mL).

On to `COc1ccc2c(CN3CCC4(CC3)OCCCO4)cn(CCCOc3ccccc3)c2c1`, for which the 50% haemolytic concentration (HC50) at 1 h in data set [1] was above 300 µM.

As to `CCCCCCCCn1cc(CN2CCC3(CC2)OCCCO3)c2cccc([N+](=O)[O-])c21`, the 50% haemolytic concentration (HC50) at 1 h in data set [1] was above 300 µM. Moreover, the IC50 in data set [2] is 49 µM.

`CCCCCCCCn1cc(CNC2Cc3ccccc3C2)c2ccc(OC)cc21`: the IC50 in data set [2] turned out to be 24 µM. In data set [3], the selectivity ratio came out at 6.

Turning to `CCCCCCCCn1cc(CN2CCC3(CC2)OCCS3)c2ccc(OC)cc21`, the ΔTm in data set [4] was 4 °C. Moreover, the 50% haemolytic concentration (HC50) at 1 h in data set [1] is above 300 µM. For the same compound, in data set [2], the concentration for half-maximal inhibition (IC50) was 64 µM. In data set [5], this compound gave an MIC50 of 0.6 µM (≈ 0.258 µg/mL) and an MIC90 of 0.95 µM (≈ 0.409 µg/mL).

`CCCCCCCCn1cc(CNCC2CCC3(CCCC3)O2)c2ccc(OC)cc21` (configuration not stated): the 50% inhibitory concentration (IC50) in data set [2] worked out at 21 µM. In addition, in data set [3], the selectivity ratio was 12.

With `CCCCCCCCn1cc(CNCC2CC3CC3C2)c2ccc(OC)cc21` (configuration not stated), in data set [1], the 50% haemolytic concentration (HC50) at 1 h is 33 µM. Further, in data set [2], the IC50 amounted to 10 µM.

Consider `CCCCCCCCn1cc(CN2CCC3(CC2)OCCCO3)c2ccc(C#N)cc21`, for which the HC50 at 1 h in data set [1] was above 300 µM. In addition, in data set [2], the IC50 came out at 22 µM.

Consider `CCCCCCCCn1cc(CN2CCCCC2)c2ccc([N+](=O)[O-])cc21`, for which the half-maximal inhibitory concentration (IC50) in data set [2] came out at 23 µM.

For `CCCCCCCCn1cc(CNCC2CC3CCC2C3)c2ccc(OC)cc21` (configuration not stated), the 50% haemolytic concentration (HC50) at 1 h in data set [1] was 19 µM. Moreover, the concentration for half-maximal inhibition (IC50) in data set [2] stood at 10 µM.

`COc1ccc2c(CN3CCC4(CC3)OCCCO4)cn(CCCOc3ccc(C)cc3)c2c1` came in with an HC50 at 1 h in data set [1] above 300 µM.

In the case of `CCCCCCCCn1cc(CN2CCC3(CC2)SCCS3)c2ccc(OC)cc21`, in data set [4], the thermal shift (ΔTm) came to 4 °C. This compound yielded an HC50 at 1 h in data set [1] above 300 µM. For the same compound, in data set [2], the IC50 was above 200 µM. Besides, in data set [5], the MIC50 came to 0.7 µM (≈ 0.313 µg/mL) and the MIC90 was found to be 1.1 µM (≈ 0.491 µg/mL). In data set [3], the selectivity ratio was above 400.

Turning to `COc1ccc2c(CN3CCC4(CC3)OCCCO4)cn(CCCOc3ccc(F)cc3)c2c1`, the concentration for 50% haemolysis (HC50) at 1 h in data set [1] was above 300 µM.

In data set [1], `CCCCCCCCn1cc(CN2CCC3(CC2)OCCO3)c2ccc([N+](=O)[O-])cc21` returned a 50% haemolytic concentration (HC50) at 1 h above 300 µM. Moreover, the IC50 in data set [2] worked out at 62 µM.

Regarding `CCCCCCCCn1cc(CN2CCC3(CC2)OCCO3)c2ccc(OCCC)cc21`, the concentration for 50% haemolysis (HC50) at 1 h in data set [1] came out at 31 µM. Besides, the half-inhibitory concentration (IC50) in data set [2] came out at 29 µM.

Consider `CCCCCCCCn1ccc2ccc(OCCCN3CCCCCC3)cc21`, for which the IC50 in data set [2] came to 33 µM.

For `CCCCCCCCn1cc(CN2CCC3(CC2)OCCCO3)c2ccc([N+](=O)[O-])cc21`, in data set [1], the concentration for 50% haemolysis (HC50) at 1 h was above 300 µM. Also, the IC50 in data set [2] amounted to 28 µM.

Take `COc1ccc2c(CN3CCC4(CC3)OCCCO4)cn(CCCOc3ccc(C)c(C)c3)c2c1`: in data set [1], the HC50 at 1 h is above 300 µM.

Regarding `CCCCCCCCn1cc(CN2CCC3(CCc4ccccc43)CC2)c2ccc(OC)cc21`, the HC50 at 1 h in data set [1] is above 300 µM. Further, the concentration for half-maximal inhibition (IC50) in data set [2] amounted to 31 µM. Besides, the selectivity ratio in data set [3] was found to be 31.

Take `CCCCCCCCn1cc(CN2CCC3(CCN(Cc4ccccc4)CC3)CC2)c2ccc(OC)cc21`: the HC50 at 1 h in data set [1] is 69 µM. In addition, in data set [2], the IC50 was determined as 14 µM.

Consider `CCCCCCCCn1cc(CNCC2CCC3CC3C2)c2ccc(OC)cc21` (configuration not stated), for which the half-maximal inhibitory concentration (IC50) in data set [2] was 20 µM. Moreover, the selectivity ratio in data set [3] was 13.

Consider `CCCCCCCCn1cc(CN2CCCCC2)c2ccc(C#N)cc21`, for which the concentration for half-maximal inhibition (IC50) in data set [2] worked out at 22 µM.

Turning to `CCCCCCCCn1cc(CN2CCC3(CC2)OCCO3)c2ccc(C#N)cc21`, the 50% haemolytic concentration (HC50) at 1 h in data set [1] was above 300 µM. In data set [2], the half-maximal inhibitory concentration (IC50) was determined as 59 µM.

`CCCCCCCCn1cc(CN2CCC3(CC2)OC[C@H](C)O3)c2ccc(OC)cc21` gave a 50% haemolytic concentration (HC50) at 1 h in data set [1] of 51 µM. The concentration for half-maximal inhibition (IC50) in data set [2] is 34 µM.

`COc1ccc(CCCn2cc(CN3CCC4(CC3)OCCO4)c3ccc(OC)cc32)cc1`: the IC50 in data set [2] was 31 µM.

For the compound `COc1ccc(OCCCn2cc(CN3CCC4(CC3)OCCCO4)c3ccc(OC)cc32)cc1`, in data set [1], the 50% haemolytic concentration (HC50) at 1 h was above 300 µM. Besides, the IC50 in data set [2] is 46 µM.

Take `CCCCCCCCn1cc(CN2CCC3(CC2)OC[C@@H](C)O3)c2ccc(OC)cc21`: in data set [1], the HC50 at 1 h is 75 µM. For the same compound, in data set [2], the concentration for half-maximal inhibition (IC50) was 37 µM.

In the case of `CCCCCCCCn1cc(CN2CCCC3(CC2)OCCCS3)c2ccc(OC)cc21` (configuration not stated), the HC50 at 1 h in data set [1] amounted to 132 µM. For the same compound, in data set [2], the IC50 came out at 34 µM.

Take `COc1ccc2c(CN3CCC4(CC3)OCCCO4)cn(CCCOCc3ccccc3)c2c1`: the IC50 in data set [2] stood at 54 µM.

`CCCCCCCCn1cc(CN2CC(c3ccccc3)C2)c2ccc(OC)cc21`: in data set [1], the concentration for 50% haemolysis (HC50) at 1 h was above 300 µM. Moreover, in data set [2], the IC50 worked out at 44 µM.

Turning to `COc1ccc2c(CN3CCC4(CC3)OCCO4)cn(CCCc3ccccc3)c2c1`, in data set [2], the IC50 is 35 µM.

Compound `COc1ccc2c(CN3CCC4(CC3)OCCCO4)cn(CCCCc3ccccc3)c2c1` yielded a 50% haemolytic concentration (HC50) at 1 h in data set [1] above 300 µM. In data set [2], the 50% inhibitory concentration (IC50) is 21 µM.

In data set [1], `CCCCCCCCn1cc(CN2CCC3(CCO3)CC2)c2ccc(OC)cc21` returned a concentration for 50% haemolysis (HC50) at 1 h of 88 µM. Besides, the IC50 in data set [2] turned out to be 31 µM. Further, in data set [3], the selectivity ratio was 16.

In turn, `CCCCCCCCn1cc(CN2CCC3(CC2)OCCCO3)c2ccc(OCCC)cc21` displayed an HC50 at 1 h in data set [1] of 27 µM. The IC50 in data set [2] turned out to be 29 µM.

Turning to `CCCCCCCCn1cc(CN2[C@H]3CCC[C@@H]2CCC3)c2ccc(OC)cc21`, the HC50 at 1 h in data set [1] is 109 µM. Also, the IC50 in data set [2] worked out at 31 µM. Besides, the selectivity ratio in data set [3] stood at 8.

For the compound `CCCCCCCCn1cc(CN2CCC3(CC2)OC(C)C(C)O3)c2ccc(OC)cc21` (configuration not stated), in data set [1], the 50% haemolytic concentration (HC50) at 1 h turned out to be 76 µM. For the same compound, the half-inhibitory concentration (IC50) in data set [2] amounted to 34 µM. The selectivity ratio in data set [3] was determined as 49.

`CCCCCCCCn1cc(CN2CCC3(CC2)OCCO3)c2ccc(OC(C)C)cc21` registered a 50% haemolytic concentration (HC50) at 1 h in data set [1] of 56 µM. Besides, the IC50 in data set [2] stood at 41 µM.

For `CCCCCCCCn1cc(CNC2CCC3(CC2)OCCO3)c2ccc(OC)cc21`, in data set [1], the HC50 at 1 h worked out at 207 µM. The IC50 in data set [2] was determined as 22 µM.

Take `CCCCCCCCn1cc(CN2CCC3(CC2)OCCCO3)c2ccc(OC(C)C)cc21`: in data set [1], the HC50 at 1 h was 29 µM. Moreover, the IC50 in data set [2] is 20 µM.

Take `CCCCCCCCn1cc(CN2CCCCC2)c2ccc(OC(C)C)cc21`: the IC50 in data set [2] came out at 26 µM.

For `CCCCCCCCn1cc(CN2CCCC3(CC2)OCCS3)c2ccc(OC)cc21` (configuration not stated), in data set [1], the 50% haemolytic concentration (HC50) at 1 h was above 300 µM. Besides, the IC50 in data set [2] was found to be 35 µM.

With `CCCCCCCCn1cc(CN2CCOC3(CCCOC3)C2)c2ccc(OC)cc21` (configuration not stated), the HC50 at 1 h in data set [1] was above 300 µM. Further, the half-inhibitory concentration (IC50) in data set [2] was above 500 µM. Also, the selectivity ratio in data set [3] was above 278.

Regarding `CCCCCCCCn1cc(CN2CCC3(CC2)OCCO3)c2ccc(OCc3ccccc3)cc21`, in data set [1], the HC50 at 1 h is above 300 µM. Further, in data set [2], the half-inhibitory concentration (IC50) is 36 µM.

Consider `COc1ccc2c(CN3CCCCC3)cn(CCCc3ccccc3)c2c1`, for which the IC50 in data set [2] was 43 µM.

For `CCCCCCCCn1cc(CN2CCC3(CC2)OCCCO3)c2ccc(OCc3ccccc3)cc21`, the 50% haemolytic concentration (HC50) at 1 h in data set [1] is above 300 µM. Moreover, in data set [2], the half-inhibitory concentration (IC50) is 27 µM.
